Target: Aurora kinase B/Inner centromere protein (Homo sapiens, UniProt Q96GD4)
Assay: Inhibition of AURKB/INCENP (unknown origin) preincubated for 15 mins prior to ATP addition by FRET-based homogenous assay
Assay type: protein-complex assay
Settings: not given
How it was run: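 The enzyme was AURKB/INCENP in a FRET-based homogeneous assay run to kit specifications, with ATP at 128 μM. […] Each IC50 came from a single determination, reported with its standard fitting error.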

Chain of Aurora kinase B/Inner centromere protein (Q96GD4 whole entry): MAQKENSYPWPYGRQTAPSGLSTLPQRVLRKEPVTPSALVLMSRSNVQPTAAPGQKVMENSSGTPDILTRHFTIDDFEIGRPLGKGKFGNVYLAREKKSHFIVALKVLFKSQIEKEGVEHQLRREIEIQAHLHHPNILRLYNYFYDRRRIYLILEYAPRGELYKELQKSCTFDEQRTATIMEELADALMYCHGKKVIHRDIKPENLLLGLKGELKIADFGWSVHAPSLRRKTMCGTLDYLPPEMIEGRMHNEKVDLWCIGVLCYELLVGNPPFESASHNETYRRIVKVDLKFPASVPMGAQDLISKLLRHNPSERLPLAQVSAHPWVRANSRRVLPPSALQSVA
Chain of Aurora kinase B/Inner centromere protein (Q9NQS7 whole entry, further chain): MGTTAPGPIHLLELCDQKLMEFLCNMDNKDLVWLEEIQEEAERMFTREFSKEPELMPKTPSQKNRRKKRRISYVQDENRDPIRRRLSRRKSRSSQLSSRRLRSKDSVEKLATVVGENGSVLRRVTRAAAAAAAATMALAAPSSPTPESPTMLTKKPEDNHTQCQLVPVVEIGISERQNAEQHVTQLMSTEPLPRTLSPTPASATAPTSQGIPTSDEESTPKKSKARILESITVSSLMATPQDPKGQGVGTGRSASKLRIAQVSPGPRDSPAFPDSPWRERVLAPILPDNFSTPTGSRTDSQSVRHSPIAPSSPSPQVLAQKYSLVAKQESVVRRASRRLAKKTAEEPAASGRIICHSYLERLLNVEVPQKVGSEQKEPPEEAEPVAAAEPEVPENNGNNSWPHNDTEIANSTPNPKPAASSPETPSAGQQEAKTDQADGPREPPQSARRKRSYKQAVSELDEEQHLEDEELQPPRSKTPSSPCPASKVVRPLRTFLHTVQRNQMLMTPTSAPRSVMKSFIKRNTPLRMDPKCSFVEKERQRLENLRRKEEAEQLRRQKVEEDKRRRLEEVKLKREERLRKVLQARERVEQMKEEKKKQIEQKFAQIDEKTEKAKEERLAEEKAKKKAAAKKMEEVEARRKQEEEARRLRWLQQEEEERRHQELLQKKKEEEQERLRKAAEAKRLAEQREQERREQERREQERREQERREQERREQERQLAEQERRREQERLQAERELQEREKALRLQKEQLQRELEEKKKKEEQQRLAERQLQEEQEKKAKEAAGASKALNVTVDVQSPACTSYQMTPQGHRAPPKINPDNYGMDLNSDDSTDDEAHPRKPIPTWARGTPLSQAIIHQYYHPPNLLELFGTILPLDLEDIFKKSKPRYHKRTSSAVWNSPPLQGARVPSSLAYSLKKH

First: O=C(N[C@@H](c1ncccn1)C1CCCC1)c1ccc2[nH]nc(-c3ccc(N4[C@H]5CC[C@H]4CC(O)C5)cc3)c2c1 (stereo partly specified)
Second: CC(C)C[C@H](NC(=O)c1ccc2[nH]nc(-c3ccc(N4[C@H]5CC[C@H]4CC(O)C5)cc3)c2c1)c1ccccn1 (stereo partly specified)
The IC50 of the first is 1.8-fold lower: 850 nM for the first, 1500 nM for the second. The first is the more potent here.

Compared with `CC(C)C[C@@H](NC(=O)c1ccc2[nH]nc(-c3ccc(N4[C@H]5CC[C@H]4CC(O)C5)cc3)c2c1)c1ccccn1` (stereo partly specified), `CC(C)C[C@H](NC(=O)c1ccc2[nH]nc(-c3ccc(N4[C@H]5CCC[C@H]4CC(O)C5)cc3)c2c1)c1ccccn1` (stereo partly specified) is 1.6-fold lower in IC50: 1600 nM for the first, 980 nM for the second.

Target: T1, Dual specificity protein kinase TTK (Homo sapiens, UniProt P33981)
T1 sequence (P33981 whole entry): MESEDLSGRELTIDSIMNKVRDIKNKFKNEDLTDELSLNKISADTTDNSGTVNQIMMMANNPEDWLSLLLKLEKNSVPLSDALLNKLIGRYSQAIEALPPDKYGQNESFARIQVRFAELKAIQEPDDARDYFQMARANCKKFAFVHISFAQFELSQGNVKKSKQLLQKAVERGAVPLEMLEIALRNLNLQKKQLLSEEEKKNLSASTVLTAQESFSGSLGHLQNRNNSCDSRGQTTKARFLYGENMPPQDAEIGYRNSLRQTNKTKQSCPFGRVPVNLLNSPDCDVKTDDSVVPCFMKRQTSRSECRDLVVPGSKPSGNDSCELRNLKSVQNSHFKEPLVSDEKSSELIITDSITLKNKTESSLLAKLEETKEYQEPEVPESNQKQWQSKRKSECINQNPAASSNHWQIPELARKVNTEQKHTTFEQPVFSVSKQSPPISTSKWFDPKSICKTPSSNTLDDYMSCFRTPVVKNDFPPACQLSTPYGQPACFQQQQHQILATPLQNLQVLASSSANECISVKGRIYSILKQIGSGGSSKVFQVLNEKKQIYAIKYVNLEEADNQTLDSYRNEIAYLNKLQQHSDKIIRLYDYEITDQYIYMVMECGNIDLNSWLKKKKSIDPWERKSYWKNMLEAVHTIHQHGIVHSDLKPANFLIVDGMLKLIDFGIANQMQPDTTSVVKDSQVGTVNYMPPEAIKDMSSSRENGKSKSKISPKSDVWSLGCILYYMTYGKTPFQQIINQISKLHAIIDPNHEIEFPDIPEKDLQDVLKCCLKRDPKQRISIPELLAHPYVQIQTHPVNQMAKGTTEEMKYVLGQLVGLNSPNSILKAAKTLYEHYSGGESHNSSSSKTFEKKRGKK
Assay: Inhibition of amino terminal GST-fused full length human TTK using His6-SUMO-TTK-N as substrate preincubated for 15 mins prior to ATP addition by indirect ELISA detection system
Settings: not given

Compared with `O=C(N[C@@H](c1ncccn1)C1CCCC1)c1ccc2[nH]nc(-c3ccc(N4[C@H]5CC[C@H]4CC(O)C5)cc3)c2c1` (stereo partly specified), `CC(C)C[C@H](NC(=O)c1ccc2[nH]nc(-c3ccc(N4[C@H]5CC[C@H]4CC(O)C5)cc3)c2c1)c1ccccn1` (stereo partly specified) is 2.3-fold lower in IC50: 3.9 nM for the first, 1.7 nM for the second. The second is the more potent here.

First: CC(C)C[C@@H](NC(=O)c1ccc2[nH]nc(-c3ccc(N4[C@H]5CC[C@H]4CC(O)C5)cc3)c2c1)c1ccccn1 (stereo partly specified)
Second: CC(C)C[C@H](NC(=O)c1ccc2[nH]nc(-c3ccc(N4[C@H]5CCC[C@H]4CC(O)C5)cc3)c2c1)c1ccccn1 (stereo partly specified)
The IC50 of the first is 5.2-fold lower: 2.7 nM for the first, 14 nM for the second. The first is the more potent here.

Tested on: MDA-MB-468
Assay: Cytotoxicity against human MDA-MB-468 cells after 5 days by sulforhodamine B assay
Assay type: functional
Settings: Homo sapiens, MDA-MB-468, 120 h
How it was run: (§1)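 Cancer lines were seeded at 800–6000 cells per well according to growth rate, 24 h before compound overlay. After culture, cells were fixed in situ and stained with sulforhodamine B. GI50 values were derived by curve fitting.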

Compared with `O=C(N[C@@H](c1ncccn1)C1CCCC1)c1ccc2[nH]nc(-c3ccc(N4[C@H]5CC[C@H]4CC(O)C5)cc3)c2c1` (stereo partly specified), `CC(C)C[C@H](NC(=O)c1ccc2[nH]nc(-c3ccc(N4[C@H]5CC[C@H]4CC(O)C5)cc3)c2c1)c1ccccn1` (stereo partly specified) is 8.8-fold lower in GI50: 150 nM for the first, 17 nM for the second.

First: CC(C)C[C@@H](NC(=O)c1ccc2[nH]nc(-c3ccc(N4[C@H]5CC[C@H]4CC(O)C5)cc3)c2c1)c1ccccn1 (stereo partly specified)
Second: CC(C)C[C@H](NC(=O)c1ccc2[nH]nc(-c3ccc(N4[C@H]5CCC[C@H]4CC(O)C5)cc3)c2c1)c1ccccn1 (stereo partly specified)
The GI50 of the first is 17-fold lower: 26 nM for the first, 450 nM for the second.

Tested on: not listed separately
Assay: Cytotoxicity against human HCT116 cells after 5 days by sulforhodamine B assay
Assay type: functional, HCT-116
Settings: Homo sapiens, HCT-116, 120 h
How it was run: as §1

First: O=C(N[C@@H](c1ncccn1)C1CCCC1)c1ccc2[nH]nc(-c3ccc(N4[C@H]5CC[C@H]4CC(O)C5)cc3)c2c1 (stereo partly specified)
Second: CC(C)C[C@H](NC(=O)c1ccc2[nH]nc(-c3ccc(N4[C@H]5CC[C@H]4CC(O)C5)cc3)c2c1)c1ccccn1 (stereo partly specified)
The GI50 of the first is 10-fold higher: 20 nM for the first, 2 nM for the second.

First: CC(C)C[C@@H](NC(=O)c1ccc2[nH]nc(-c3ccc(N4[C@H]5CC[C@H]4CC(O)C5)cc3)c2c1)c1ccccn1 (stereo partly specified)
Second: CC(C)C[C@H](NC(=O)c1ccc2[nH]nc(-c3ccc(N4[C@H]5CCC[C@H]4CC(O)C5)cc3)c2c1)c1ccccn1 (stereo partly specified)
The GI50 of the first is 30-fold lower: 5 nM for the first, 150 nM for the second.

Tested on: not listed separately
Assay: Half life in rat liver microsomes at 1 uM by LC-MS analysis
Assay type: ADME
Settings: liver microsomes

Going from `CC(C)C[C@H](NC(=O)c1ccc2[nH]nc(-c3ccc(N4[C@H]5CC[C@H]4CC(O)C5)cc3)c2c1)c1ccccn1` (stereo partly specified) to `CC(C)C[C@@H](NC(=O)c1ccc2[nH]nc(-c3ccc(N4[C@H]5CC[C@H]4CC(O)C5)cc3)c2c1)c1ccccn1` (stereo partly specified), the half-life at 1 µM falls from 48 min to 25 min (1.9-fold).

Tested on: not listed separately
Assay: Cytotoxicity against human OVCAR3 cells after 5 days by sulforhodamine B assay
Assay type: functional, OVCAR-3
Settings: Homo sapiens, OVCAR-3, 120 h

`O=C(N[C@@H](c1ncccn1)C1CCCC1)c1ccc2[nH]nc(-c3ccc(N4[C@H]5CC[C@H]4CC(O)C5)cc3)c2c1` (stereo partly specified) and `CC(C)C[C@H](NC(=O)c1ccc2[nH]nc(-c3ccc(N4[C@H]5CC[C@H]4CC(O)C5)cc3)c2c1)c1ccccn1` (stereo partly specified) are within 1.5-fold of each other in GI50: 160 nM for the first, 140 nM for the second.

Going from `CC(C)C[C@@H](NC(=O)c1ccc2[nH]nc(-c3ccc(N4[C@H]5CC[C@H]4CC(O)C5)cc3)c2c1)c1ccccn1` (stereo partly specified) to `CC(C)C[C@H](NC(=O)c1ccc2[nH]nc(-c3ccc(N4[C@H]5CCC[C@H]4CC(O)C5)cc3)c2c1)c1ccccn1` (stereo partly specified), the GI50 rises from 82 nM to 730 nM (8.9-fold).

Species on record: Homo sapiens
Assay: Selectivity ratio of IC50 for AURKB/INCENP (unknown origin) to IC50 for amino terminal GST-fused full length human TTK
Settings: not given

`CC(C)C[C@H](NC(=O)c1ccc2[nH]nc(-c3ccc(N4[C@H]5CCC[C@H]4CC(O)C5)cc3)c2c1)c1ccccn1` (stereo partly specified) gave a Ratio IC50 greater than 100.

Tested on: not listed separately
Assay: Half life in mouse liver microsomes at 1 uM by LC-MS analysis
Assay type: ADME
Settings: liver microsomes

`O=C(N[C@@H](c1ncccn1)C1CCCC1)c1ccc2[nH]nc(-c3ccc(N4[C@H]5CC[C@H]4CC(O)C5)cc3)c2c1` (stereo partly specified) and `CC(C)C[C@H](NC(=O)c1ccc2[nH]nc(-c3ccc(N4[C@H]5CC[C@H]4CC(O)C5)cc3)c2c1)c1ccccn1` (stereo partly specified) cannot be ordered by half-life at 1 µM: greater than 60 min for the first, greater than 60 min for the second.

`CC(C)C[C@@H](NC(=O)c1ccc2[nH]nc(-c3ccc(N4[C@H]5CC[C@H]4CC(O)C5)cc3)c2c1)c1ccccn1` (stereo partly specified) showed a half-life at 1 µM greater than 60 min.

— ChEMBL document CHEMBL3421533, “The Discovery of Orally Bioavailable Tyrosine Threonine Kinase (TTK) Inhibitors: 3-(4-(heterocyclyl)phenyl)-1H-indazole-5-carboxamides as Anticancer Agents” (J Med Chem, 2015)
